Laboratory results taken from ChEMBL document CHEMBL1154044, “5-Nitro-2-furyl derivative actives against Trypanosoma cruzi: preliminary in vivo studies” (Eur J Med Chem, 2009).
The source made the active and inactive calls. The rule behind the calls is not given here.

Legend:
Mus musculus [1] = experiment: Toxicity in CD1 mouse heart at 450 mg/kg, po after 3 days by histological study; format: organism-based; set-up: dose 450 mg/kg, route oral; conditions: in vivo, 72 h
Procedure, shortened: (§1)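 Healthy female CD1 mice (20–22 g), 5–7 per group, given a single oral (intragastric) or i.p. dose in saline:Tween 80 (4:1) vehicle. Sacrificed on day 3 after ether anaesthesia. Organs fixed in 10% aqueous formalin for histology. Scored against untreated animals from no change to +++ (many changes).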

Mus musculus [2] = experiment: Toxicity in CD1 mouse heart at 300 mg/kg, ip after 3 days by histological study; format: organism-based; set-up: dose 300 mg/kg, route intraperitoneal; conditions: in vivo, 72 h; procedure, shortened: as §1
Mus musculus [3] = experiment: Toxicity in CD1 mouse lung at 450 mg/kg, po after 3 days by histological study; format: organism-based; set-up: dose 450 mg/kg, route oral; conditions: in vivo, 72 h; procedure, shortened: as §1
Mus musculus [4] = experiment: Toxicity in CD1 mouse lung at 300 mg/kg, ip after 3 days by histological study; format: organism-based; set-up: dose 300 mg/kg, route intraperitoneal; conditions: in vivo, 72 h; procedure, shortened: as §1
Mus musculus [5] = experiment: Toxicity in CD1 mouse brain at 450 mg/kg, po after 3 days by histological study; format: organism-based; set-up: dose 450 mg/kg, route oral; conditions: in vivo, 72 h; procedure, shortened: as §1
Mus musculus [6] = experiment: Toxicity in CD1 mouse brain at 300 mg/kg, ip after 3 days by histological study; format: organism-based; set-up: dose 300 mg/kg, route intraperitoneal; conditions: in vivo, 72 h; procedure, shortened: as §1
Trypanosoma cruzi [7] = experiment: Antitrypanosomal activity against Trypanosoma cruzi infected in po dosed CD1 mouse assessed as prevention of inflammatory infiltrates in heart administered daily for 14 days measured on day 45; format: functional, organism-based
Procedure, shortened: (§2)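 T. cruzi, a Uruguayan patient isolate, was inoculated intradermally into 2-month-old female CD1 mice (20–22 g). Dosing began on day 15 after parasitaemia was observed. Drugs were suspended in saline:Tween 80 (4:1) and given by intragastric syringe once daily for 14 days, with untreated controls. On day 45 after treatment start, heart and muscle sections were scored by two independent observers for amastigotes and inflammatory infiltrates. Groups had 5–7 mice.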

Trypanosoma cruzi [8] = experiment: Antitrypanosomal activity against Trypanosoma cruzi infected in po dosed CD1 mouse assessed as prevention of amastigote nest in heart administered daily for 14 days measured on day 45; format: functional, organism-based; procedure, shortened: as §2
Trypanosoma cruzi [9] = experiment: Growth inhibition of Trypanosoma cruzi Tulahuen 2 epimastigote at 5 uM after 5 days; format: functional; set-up: Activity: scale not given: the % may be the effect or the level left
Mus musculus [10] = experiment: Toxicity in CD1 mouse assessed as survival at 450 mg/kg, po after 3 days; format: organism-based; set-up: dose 450 mg/kg, route oral; conditions: in vivo, 72 h
Procedure, shortened: (§3)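 Healthy 2-month-old female CD1 mice (20–22 g), groups of 5–7, given one oral dose by intragastric syringe or one i.p. injection. Compound suspended in saline:Tween 80 (4:1) with sonication just before dosing; vehicle-treated controls included. Weighed and observed daily over 3 days for skin, physical aspect, activity and faeces; survival recorded at day 3.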

Mus musculus [11] = experiment: Toxicity in CD1 mouse assessed as increase in weight respect to day zero at 300 mg/kg, ip after 3 days; format: organism-based; set-up: dose 300 mg/kg, route intraperitoneal; conditions: in vivo, 72 h
Procedure, shortened: (§4)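 Healthy 2-month-old female CD1 mice (20–22 g, 5–7 per group) received one dose. Oral doses of 450 or 300 mg/kg were given by intragastric syringe; i.p. doses of 300 or 150 mg/kg by injection. Drugs were suspended in saline:Tween 80 (4:1), and a vehicle-only control was included. Mice were weighed and observed daily for 3 days. Weight change is expressed as percent relative to day zero.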

Mus musculus [12] = experiment: Toxicity in CD1 mouse assessed as survival at 300 mg/kg, ip after 3 days; format: organism-based; set-up: dose 300 mg/kg, route intraperitoneal; conditions: in vivo, 72 h; procedure, shortened: as §3
Mus musculus [13] = experiment: Toxicity in CD1 mouse assessed as leukocyte level at 450 mg/kg, po after 3 days; format: organism-based; set-up: dose 450 mg/kg, route oral; conditions: in vivo, 72 h
Procedure, shortened: (§5)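 Healthy female CD1 mice (5–7 per group) received a single oral dose of 450 mg/kg or an i.p. dose of 300 mg/kg, with vehicle controls. On day 3 they were sacrificed under ether anaesthesia. Blood was drawn from the subclavian artery and kept at 0 °C in EDTA or heparin. Leukocytes, haemoglobin, haematocrit, GPT and GOT were measured within 24 h and compared with normal ranges.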

Mus musculus [14] = experiment: Toxicity in CD1 mouse assessed as leukocyte level at 300 mg/kg, ip after 3 days; format: organism-based; set-up: dose 300 mg/kg, route intraperitoneal; conditions: in vivo, 72 h; procedure, shortened: as §5
Mus musculus [15] = experiment: Toxicity in CD1 mouse assessed as haemoglobin level at 450 mg/kg, po after 3 days; format: organism-based; set-up: dose 450 mg/kg, route oral; conditions: in vivo, 72 h; procedure, shortened: as §5
Mus musculus [16] = experiment: Toxicity in CD1 mouse assessed as haemoglobin level at 300 mg/kg, ip after 3 days; format: organism-based; set-up: dose 300 mg/kg, route intraperitoneal; conditions: in vivo, 72 h; procedure, shortened: as §5
Mus musculus [17] = experiment: Toxicity in CD1 mouse assessed as hematocrite level at 450 mg/kg, po after 3 days; format: organism-based; set-up: dose 450 mg/kg, route oral; conditions: in vivo, 72 h; procedure, shortened: as §5
Mus musculus [18] = experiment: Toxicity in CD1 mouse assessed as hematocrite level at 300 mg/kg, ip after 3 days; format: organism-based; set-up: dose 300 mg/kg, route intraperitoneal; conditions: in vivo, 72 h; procedure, shortened: as §5
Mus musculus [19] = experiment: Toxicity in CD1 mouse assessed as glutamic-pyruvate transaminase level at 450 mg/kg, po after 3 days; format: organism-based; set-up: dose 450 mg/kg, route oral; conditions: in vivo, 72 h; procedure, shortened: as §5
Mus musculus [20] = experiment: Toxicity in CD1 mouse assessed as glutamic-pyruvate transaminase level at 300 mg/kg, ip after 3 days; format: organism-based; set-up: dose 300 mg/kg, route intraperitoneal; conditions: in vivo, 72 h; procedure, shortened: as §5
Mus musculus [21] = experiment: Toxicity in CD1 mouse assessed as glutamic-oxalacetate transaminase level at 450 mg/kg, po after 3 days; format: organism-based; set-up: dose 450 mg/kg, route oral; conditions: in vivo, 72 h; procedure, shortened: as §5
Mus musculus [22] = experiment: Toxicity in CD1 mouse liver at 300 mg/kg, ip after 3 days by histological study; format: organism-based; set-up: dose 300 mg/kg, route intraperitoneal; conditions: in vivo, 72 h; procedure, shortened: as §1
Mus musculus [23] = experiment: Toxicity in CD1 mouse assessed as glutamic-oxalacetate transaminase level at 300 mg/kg, ip after 3 days; format: organism-based; set-up: dose 300 mg/kg, route intraperitoneal; conditions: in vivo, 72 h; procedure, shortened: as §5
Mus musculus [24] = experiment: Toxicity in CD1 mouse liver at 450 mg/kg, po after 3 days by histological study; format: organism-based; set-up: dose 450 mg/kg, route oral; conditions: in vivo, 72 h; procedure, shortened: as §1
Mus musculus [25] = experiment: Toxicity in CD1 mouse intestine at 450 mg/kg, po after 3 days by histological study; format: organism-based; set-up: dose 450 mg/kg, route oral; conditions: in vivo, 72 h; procedure, shortened: as §1
Mus musculus [26] = experiment: Toxicity in CD1 mouse intestine at 300 mg/kg, ip after 3 days by histological study; format: organism-based; set-up: dose 300 mg/kg, route intraperitoneal; conditions: in vivo, 72 h; procedure, shortened: as §1
Mus musculus [27] = experiment: Toxicity in CD1 mouse kidney at 450 mg/kg, po after 3 days by histological study; format: organism-based; set-up: dose 450 mg/kg, route oral; conditions: in vivo, 72 h; procedure, shortened: as §1
Mus musculus [28] = experiment: Toxicity in CD1 mouse kidney at 300 mg/kg, ip after 3 days by histological study; format: organism-based; set-up: dose 300 mg/kg, route intraperitoneal; conditions: in vivo, 72 h; procedure, shortened: as §1
Mus musculus [29] = experiment: Toxicity in CD1 mouse assessed as increase in weight respect to day zero at 450 mg/kg, po after 3 days; conditions: in vivo, 72 h
Mus musculus [30] = experiment: Toxicity in CD1 mouse assessed as decrease in weight respect to day zero at 450 mg/kg, po after 3 days; format: organism-based; set-up: dose 450 mg/kg, route oral; scale not given: the % may be the effect or the level left; conditions: in vivo, 72 h; procedure, shortened: as §4

Compound	Activity (Mus musculus [1])	Activity (Mus musculus [2])	Activity (Mus musculus [3])	Activity (Mus musculus [4])	Activity (Mus musculus [5])	Activity (Mus musculus [6])	Activity (Mus musculus [10])	Activity (Mus musculus [11]) [%]	Activity (Mus musculus [12])	Activity (Mus musculus [13]) [µL⁻¹]	Activity (Mus musculus [14]) [µL⁻¹]	Activity (Mus musculus [15]) [g/dL]	Activity (Mus musculus [16]) [g/dL]	Activity (Mus musculus [17]) [%]	Activity (Mus musculus [19]) [IU/L]	Activity (Mus musculus [20]) [IU/L]	Activity (Mus musculus [21]) [IU/L]	Activity (Mus musculus [22])	Activity (Mus musculus [23]) [IU/L]	Activity (Mus musculus [24])	other results
CCCCCCOC(=O)N/N=C/C=C/c1ccc([N+](=O)[O-])o1	Non-toxic	Non-toxic	Non-toxic	Non-toxic	Non-toxic	Non-toxic	Non-toxic	2	Non-toxic	6600	5300	13.5	12	42.1	42	33	164	Toxic	172	Toxic	Activity (Trypanosoma cruzi [7]): Active; Activity (Trypanosoma cruzi [8]): Active; Activity (Trypanosoma cruzi [9]): 86%; Activity (Mus musculus [18]): 22.9%; Activity (Mus musculus [25]): Non-toxic; Activity (Mus musculus [26]): Non-toxic; Activity (Mus musculus [27]): Toxic; Activity (Mus musculus [28]): Non-toxic; Activity (Mus musculus [29]): 2%
CCCCCCNC(=O)/C=C/c1ccc([N+](=O)[O-])o1	Toxic	Toxic	Toxic	Toxic	Non-toxic	Non-toxic	Non-toxic	2	Non-toxic	86000	12100	11.5	11.3	30.4	22.7	52.8	69.8	Toxic	129	Toxic	inhibition of growth at 5 µM (Trypanosoma cruzi [9]; Trypanosoma cruzi, Tulahuen 2, 120 h, read-out: GI): 82%; Activity (Mus musculus [30]): 0%; Activity (Mus musculus [25]): Non-toxic; Activity (Mus musculus [26]): Non-toxic; Activity (Mus musculus [27]): Non-toxic; Activity (Mus musculus [28]): Non-toxic
